# Measurements taken from ChEMBL document CHEMBL4038305, “Benzoxaborole Antimalarial Agents. Part 5. Lead Optimization of Novel Amide Pyrazinyloxy Benzoxaboroles and Identification of a Preclinical Candidate” (J Med Chem, 2017).
# Activity calls are given as the source filed them. No cut-off for these calls is given here.
# What was measured:
# [1] = tested on: Plasmodium berghei; assay: Antimalarial activity against Plasmodium berghei infected in Swiss Webster mouse assessed as mouse survival rate at 1.1 mg/kg administered once daily via oral gavage for 4 consecutive days beginning 1 hr after infection measured on day 6 post infection relative to control; format: functional
# How it was run: (§1)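 Mice given an intraperitoneal injection of P. berghei-infected erythrocytes taken from a previously infected animal. Oral dosing once daily for 4 consecutive days, starting 1 h after infection. Vehicle: polyethylene glycol 300/propylene glycol/water (weight ratio 55/25/20). Percent survival recorded daily from day 4 to day 20. Chloroquine 30 mg/kg and vehicle-only groups served as controls.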
# [2] = tested on: Plasmodium berghei; assay: Antimalarial activity against Plasmodium berghei infected in Swiss Webster mouse assessed as mouse survival rate at 1.1 mg/kg administered once daily via oral gavage for 4 consecutive days beginning 1 hr after infection measured on day 7 post infection relative to control; format: functional; how it was run: as §1
# [3] = tested on: Plasmodium berghei; assay: Antimalarial activity against Plasmodium berghei infected in Swiss Webster mouse assessed as mouse survival rate at 11 mg/kg administered once daily via oral gavage for 4 consecutive days beginning 1 hr after infection measured on day 12 post infection relative to control; format: functional; how it was run: as §1
# [4] = Tmax in Sprague-Dawley rat plasma at 5 mg/kg, po via gavage by HPLC/MS analysis; format: ADME, organism-based
# [5] = Tmax in Beagle dog plasma at 5 mg/kg, po via gavage by HPLC/MS analysis; format: ADME, organism-based, Canis lupus familiaris
# [6] = Oral bioavailability in Sprague-Dawley rat at 5 mg/kg by HPLC/MS analysis; format: ADME, organism-based; details: in vivo
# How it was run: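 Female CD-1 mice, male SD rats or beagle dogs given 5 mg/kg by iv injection or oral gavage. Formulation was PEG300/propylene glycol/water 55/25/20, pH 6. Blood samples analysed by HPLC–MS/MS; parameters include AUC0-inf extrapolated to infinity and terminal half-life.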
# [7] = Terminal half life in Sprague-Dawley rat at 5 mg/kg, iv by HPLC/MS analysis; format: ADME, organism-based; details: in vivo, read-out: beta t1/2 (converted)
# [8] = tested on: Plasmodium falciparum; assay: Antimalarial activity against Plasmodium falciparum 3D7 0087/N9 infected in NOD/SCID IL2R gamma null mouse assessed as decrease in parasitemia at 0.3 to 75 mg/kg up to 7 days post infection; format: functional, organism-based
# How it was run: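 Human-erythrocyte-engrafted NODscidIL2Rγnull mice carrying P. falciparum Pf3D70087/N9 in peripheral blood; compound given orally once daily for four consecutive days.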
# [9] = tested on: Plasmodium falciparum; assay: Antimalarial activity against Plasmodium falciparum NF54 infected in human erythrocytes assessed as reduction in [3H]-hypoxanthine incorporation preincubated for 24 hrs followed by [3H]-hypoxanthine addition measured after 24 hrs by scintillation counting method; format: functional, cell-based
# [10] = tested on: Plasmodium falciparum; assay: Antimalarial activity against Plasmodium falciparum T9/94 infected in human erythrocytes assessed as reduction in [3H]-hypoxanthine incorporation preincubated for 24 hrs followed by [3H]-hypoxanthine addition measured after 24 hrs by scintillation counting method; format: functional, cell-based
# [11] = tested on: Plasmodium falciparum; assay: Antimalarial activity against Plasmodium falciparum V1/S infected in human erythrocytes assessed as reduction in [3H]-hypoxanthine incorporation preincubated for 24 hrs followed by [3H]-hypoxanthine addition measured after 24 hrs by scintillation counting method; format: functional, cell-based
# [12] = tested on: Plasmodium falciparum; assay: Antimalarial activity against Plasmodium falciparum 7G8 infected in human erythrocytes assessed as reduction in [3H]-hypoxanthine incorporation preincubated for 24 hrs followed by [3H]-hypoxanthine addition measured after 24 hrs by scintillation counting method; format: functional, cell-based
# [13] = tested on: Plasmodium falciparum; assay: Antimalarial activity against Plasmodium falciparum D6 infected in human erythrocytes assessed as reduction in [3H]-hypoxanthine incorporation preincubated for 24 hrs followed by [3H]-hypoxanthine addition measured after 24 hrs by scintillation counting method; format: functional, cell-based
# [14] = tested on: Plasmodium falciparum; assay: Antimalarial activity against intraerythrocytic stage of Plasmodium falciparum assessed as time required for maximal killing effect at 30 times IC50 preincubated for 24 hrs followed by [3H]-hypoxanthine addition measured after 24 hrs by scintillation counting method; format: functional
# How it was run: (§2)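 In vitro P. falciparum parasite reduction ratio assay run at 10×, 30× and 100× IC50. Derived parameters: lag phase (time to maximal killing), PRR (parasites killed per life cycle) and PCT99.9% (time to clear 99.9% of the initial parasite population).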
# [15] = tested on: Plasmodium falciparum; assay: Antimalarial activity against intraerythrocytic stage of Plasmodium falciparum assessed as time required to clear 99.9% of initial parasite population at 100 times IC50 preincubated for 24 hrs followed by [3H]-hypoxanthine addition measured after 24 hrs by scintillation counting method; format: functional; how it was run: as §2
# [16] = tested on: Salmonella typhimurium; assay: Genotoxicity in Salmonella typhimurium TA98 assessed as number of revertants per plate at 1.5 ug/plate in absence of rat liver S9 fraction by Ames test (reference value: 14 +/- 6); format: toxicity; details: salmonella enterica subsp. enterica serovar typhimurium
# [17] = tested on: Salmonella typhimurium; assay: Genotoxicity in Salmonella typhimurium TA100 assessed as number of revertants per plate at 500 ug/plate in presence of rat liver S9 fraction by Ames test (reference value: 141 +/- 1); format: toxicity; details: salmonella enterica subsp. enterica serovar typhimurium
# [18] = tested on: Salmonella typhimurium; assay: Genotoxicity in Salmonella typhimurium TA1535 assessed as number of revertants per plate at 1.5 ug/plate in absence of rat liver S9 fraction by Ames test (reference value: 10 +/- 3); format: toxicity; details: salmonella enterica subsp. enterica serovar typhimurium
# [19] = tested on: Salmonella typhimurium; assay: Genotoxicity in Salmonella typhimurium TA1535 assessed as number of revertants per plate at 5 ug/plate in absence of rat liver S9 fraction by Ames test (reference value: 10 +/- 3); format: toxicity; details: salmonella enterica subsp. enterica serovar typhimurium
# [20] = tested on: Salmonella typhimurium; assay: Genotoxicity in Salmonella typhimurium TA1537 assessed as number of revertants per plate at 5 ug/plate in absence of rat liver S9 fraction by Ames test (reference value: 19 +/- 9); format: toxicity; details: salmonella enterica subsp. enterica serovar typhimurium
# [21] = tested on: Escherichia coli; assay: Genotoxicity in Escherichia coli WP2uvrA assessed as number of revertants per plate at 1.5 ug/plate in absence of rat liver S9 fraction by Ames test (reference value: 45 +/- 9); format: toxicity
# [22] = tested on: Escherichia coli; assay: Genotoxicity in Escherichia coli WP2uvrA assessed as number of revertants per plate at 15 ug/plate in absence of rat liver S9 fraction by Ames test (reference value: 45 +/- 9); format: toxicity
# [23] = tested on: Escherichia coli; assay: Genotoxicity in Escherichia coli WP2uvrA assessed as number of revertants per plate at 500 ug/plate in absence of rat liver S9 fraction by Ames test (reference value: 45 +/- 9); format: toxicity
# [24] = tested on: Lymphocyte; assay: Genotoxicity in human lymphocytes assessed as replication index at 80 ug/mL after 28 hrs in absence of rat liver S9 fraction by micronucleus assay relative to control; format: toxicity, cell-based
# How it was run: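 Human lymphocytes exposed for 3 h with or without rat liver S9, or 28 h without S9, with 1% DMSO as vehicle control. Replication index = (binucleated + 2 × multinucleated cells)/total cells. Cytotoxicity (%) = 100 − (RI treated/RI vehicle) × 100.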
# [25] = tested on: Lymphocyte; assay: Genotoxicity in human lymphocytes assessed as increase in frequency of micronucleated cells at 160 ug/mL after 3 hrs in absence of rat liver S9 fraction by micronucleus assay (reference value: 0.99%); format: toxicity, cell-based
# [26] = tested on: Lymphocyte; assay: Genotoxicity in human lymphocytes assessed as increase in frequency of micronucleated cells at 160 ug/mL after 28 hrs in absence of rat liver S9 fraction by micronucleus assay (reference value: 0.74%); format: toxicity, cell-based
# [27] = tested on: Rattus norvegicus; assay: Genotoxicity in rat assessed as micronucleated polychromatic erythrocytes in bone marrow at 2000 mg/kg administered via oral gavage measured after 48 hrs post dose by micronucleus assay (reference value: 0.10 +/- 0.01%); format: toxicity, organism-based; details: in vivo
smiles,measurement,setting,value
Cc1c(Oc2cnc(C(=O)N3CC(O)(C(F)(F)F)C3)cn2)ccc2c1B(O)OC2,survival at 1.1 mg/kg,[1],100%
same,survival at 1.1 mg/kg,[2],0%
Cc1c(Oc2cnc(C(=O)N3CC(O)(C(C)C)C3)cn2)ccc2c1B(O)OC2,survival at 1.1 mg/kg,[1],100%
same,survival at 1.1 mg/kg,[2],0%
same,survival at 11 mg/kg,[3],20%
Cc1c(Oc2cnc(C(=O)N3CC(C)(O)C3)cn2)ccc2c1B(O)OC2,Tmax,[4],3.5 h
same,Tmax,[5],1.2 h
same,bioavailability,[6],96%
same,half-life,[7],4.6 h
same,Activity,[8],Active
same,IC50,[9],36 nM
same,IC50,[10],54 nM
same,IC50,[11],63 nM
same,IC50,[12],35 nM
same,IC50,[13],62 nM
same,Time,[14],0 h
same,T99.9%,[15],30 h
same,Activity,[16],15
same,Activity,[17],132
same,Activity,[18],12
same,Activity,[19],8
same,Activity,[20],15
same,Activity,[21],40
same,Activity,[22],41
same,Activity,[23],55
same,Activity,[24],7%
same,Activity,[25],1.18%
same,Activity,[26],0.89%
same,Activity,[27],0.1%
